The source made the active and inactive calls. The rule behind the calls is not given here.
Assays:
dengue virus type 2 [1] = experiment: Antiviral activity against DENV2 16681 infected in African green monkey Vero E6 cells assessed as reduction in virus induced cytopathic effect at 10 uM measured after 96 hrs by reverse phase contrast microscopy; type: functional, organism-based; conditions: Vero C1008
In short: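 Vero E6 cells in supporting DMEM infected with DENV2 strain 16681 (MOI 0.01), then treated immediately with compound at 10 μM. After 96 h incubation, cytopathic effect photographed by reverse phase-contrast microscopy and scored semi-quantitatively (−, +, ++, +++) against infected controls.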

dengue virus type 2 [2] = experiment: Antiviral activity against DENV2 16681 infected in African green monkey Vero E6 cells assessed as inhibitory rate of NS4B positive cells measured after 96 hrs incubation by DAPI staining based immunofluorescence method; type: functional, organism-based; conditions: for IC50: Dengue virus, 16681, Vero C1008, 96 h; for inhibition: Vero C1008
In short: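 Vero E6 cells in DMEM, infected with DENV2 strain 16681 at MOI 0.01 and treated with compound (0, 0.1, 1, 10 μM; single 10 μM for screening). After 96 h, immunofluorescence with anti-NS4B antibody and DAPI nuclear counterstain. Infectivity = NS4B-positive cells / DAPI-stained cells. Inhibitory rate = (1 − NS4B-positive % treated / NS4B-positive % mock-treated infected) × 100. IC50 derived from NS4B-positive percentages across concentrations.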

dengue virus type 2 [3] = experiment: Antiviral activity against DENV2 16681 infected in African green monkey Vero E6 cells assessed as reduction in virus induced cytopathic effect measured after 96 hrs by reverse phase contrast microscopy; type: functional, organism-based; conditions: Vero C1008
In short: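 Vero E6 cells in DMEM infected with DENV2 16681 at MOI 0.01, compound added immediately (screen at 10 μM, then 0, 0.1, 1, 10 μM). Photographed 96 h post infection by phase-contrast microscopy. CPE reduction scored qualitatively (−, +, ++, +++).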

[4] = Therapeutic index, ratio of CC50 for African green monkey Vero E6 cells to IC50 for DENV2 16681 infected in African green monkey Vero E6 cells; type: toxicity, Vero C1008; conditions: read-out: Ratio CC50/IC50
In short: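 TI = CC50/IC50. CC50 comes from the Vero E6 MTT survival test. IC50 comes from the NS4B-positive cell fraction by immunofluorescence in DENV2 16681-infected Vero E6 cells (MOI 0.01, 96 h, 0–10 μM).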

Vero C1008 = experiment: Cytotoxicity against African green monkey Vero E6 cells assessed as reduction in survival rate measured after 48 hrs by MTT assay; type: cell-based; conditions: chlorocebus sabaeus, vero c1008, 48 h
In short: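 MTT viability test on Vero E6 cells in DMEM over a range of compound concentrations. CC50 calculated from survival of treated cells relative to mock cells.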

dengue virus type 2 [5] = experiment: Antiviral activity against DENV2 16681 infected in African green monkey Vero E6 cells assessed as inhibitory rate of NS4B positive cells at 10 uM measured after 96 hrs incubation by DAPI staining based immunofluorescence method; type: functional; conditions: Dengue virus, 16681, Vero C1008, 96 h
In short: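 Vero E6 cells in DMEM infected with DENV2 strain 16681 at MOI 0.01, treated at once with compound (0, 0.1, 1, 10 μM), 96 h. Immunofluorescence with anti-NS4B antibody and DAPI counterstain. Infectivity taken as NS4B-positive cells over DAPI-stained total cells. Inhibitory rate = (1 − NS4B-positive % treated infected / NS4B-positive % mock-treated infected) × 100.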

Compound	inhibition (dengue virus type 2 [1])	inhibition at 10 µM (dengue virus type 2 [5])	other results
CC[C@H](C)[C@H](NC(=O)[C@H]1O[C@@H](O[C@H]2[C@@H](O[C@H]3CC[C@]4(C)[C@H]5C(=O)C=C6[C@@H]7C[C@@](C)(C(=O)N[C@H](C(=O)OC)[C@@H](C)CC)CC[C@]7(C)CC[C@@]6(C)[C@]5(C)CC[C@H]4C3(C)C)O[C@H](C(=O)N[C@H](C(=O)OC)[C@@H](C)CC)[C@@H](O)[C@@H]2O)[C@H](O)[C@@H](O)[C@@H]1O)C(=O)OC	inactive		
COC(=O)CCCCCCCCCCNC(=O)[C@H]1O[C@@H](O[C@H]2[C@@H](O[C@H]3CC[C@]4(C)[C@H]5C(=O)C=C6[C@@H]7C[C@@](C)(C(=O)O)CC[C@]7(C)CC[C@@]6(C)[C@]5(C)CC[C@H]4C3(C)C)O[C@H](C(=O)NCCCCCCCCCCC(=O)OC)[C@@H](O)[C@@H]2O)[C@H](O)[C@@H](O)[C@@H]1O	Active	79.5%	IC50 (dengue virus type 2 [2]): 1.2 µM; inhibition (dengue virus type 2 [2]): Dose-dependent effect; inhibition (dengue virus type 2 [3]): Dose-dependent effect; selectivity ratio [4]: > 80; CC50 (Vero C1008): > 100 µM
COC(=O)CC[C@H](NC(=O)[C@H]1O[C@@H](O[C@H]2[C@@H](O[C@H]3CC[C@]4(C)[C@H]5C(=O)C=C6[C@@H]7C[C@@](C)(C(=O)N[C@@H](CCC(=O)OC)C(=O)OC)CC[C@]7(C)CC[C@@]6(C)[C@]5(C)CC[C@H]4C3(C)C)O[C@H](C(=O)N[C@@H](CCC(=O)OC)C(=O)OC)[C@@H](O)[C@@H]2O)[C@H](O)[C@@H](O)[C@@H]1O)C(=O)OC	inactive		
CC1(C)[C@@H](O[C@H]2O[C@H](C(=O)O)[C@@H](O)[C@H](O)[C@H]2O[C@@H]2O[C@H](C(=O)O)[C@@H](O)[C@H](O)[C@H]2O)CC[C@]2(C)[C@H]3C(=O)C=C4[C@@H]5C[C@@](C)(C(=O)O)CC[C@]5(C)CC[C@@]4(C)[C@]3(C)CC[C@@H]12 [GLYCYRRHIZIN]	Active	70.5%	IC50 (dengue virus type 2 [2]): 8.1 µM; inhibition (dengue virus type 2 [2]): Dose-dependent effect; inhibition (dengue virus type 2 [3]): Dose-dependent effect; selectivity ratio [4]: > 12.3; CC50 (Vero C1008): > 100 µM
COC(=O)[C@@H](CC(C)C)NC(=O)[C@H]1O[C@@H](O[C@H]2[C@@H](O[C@H]3CC[C@]4(C)[C@H]5C(=O)C=C6[C@@H]7C[C@@](C)(C(=O)N[C@H](CC(C)C)C(=O)OC)CC[C@]7(C)CC[C@@]6(C)[C@]5(C)CC[C@H]4C3(C)C)O[C@H](C(=O)N[C@H](CC(C)C)C(=O)OC)[C@@H](O)[C@@H]2O)[C@H](O)[C@@H](O)[C@@H]1O	Active	53.1%	
COC(=O)[C@@]1(C)CC[C@]2(C)CC[C@]3(C)C(=CC(=O)[C@@H]4[C@@]5(C)CC[C@H](O[C@H]6O[C@H](C(=O)N/N=C/c7ccncc7)[C@@H](O)[C@H](O)[C@H]6O[C@@H]6O[C@H](C(=O)N/N=C/c7ccncc7)[C@@H](O)[C@H](O)[C@H]6O)C(C)(C)[C@@H]5CC[C@]43C)[C@@H]2C1	inactive		
COC(=O)[C@@]1(C)CC[C@]2(C)CC[C@]3(C)C(=CC(=O)[C@@H]4[C@@]5(C)CC[C@H](O[C@H]6O[C@H](C(=O)NN)[C@@H](O)[C@H](O)[C@H]6O[C@@H]6O[C@H](C(=O)NN)[C@@H](O)[C@H](O)[C@H]6O)C(C)(C)[C@@H]5CC[C@]43C)[C@@H]2C1	inactive		
COC(=O)[C@H](Cc1ccc(O)cc1)NC(=O)[C@H]1O[C@@H](O[C@H]2[C@@H](O[C@H]3CC[C@]4(C)[C@H]5C(=O)C=C6[C@@H]7C[C@@](C)(C(=O)N[C@@H](Cc8ccc(O)cc8)C(=O)OC)CC[C@]7(C)CC[C@@]6(C)[C@]5(C)CC[C@H]4C3(C)C)O[C@H](C(=O)N[C@@H](Cc3ccc(O)cc3)C(=O)OC)[C@@H](O)[C@@H]2O)[C@H](O)[C@@H](O)[C@@H]1O	inactive		
COC(=O)[C@@]1(C)CC[C@]2(C)CC[C@]3(C)C(=CC(=O)[C@@H]4[C@@]5(C)CC[C@H](O[C@H]6O[C@H](C(=O)N/N=C/c7ccc(N(C)C)cc7)[C@@H](O)[C@H](O)[C@H]6O[C@@H]6O[C@H](C(=O)N/N=C/c7ccc(N(C)C)cc7)[C@@H](O)[C@H](O)[C@H]6O)C(C)(C)[C@@H]5CC[C@]43C)[C@@H]2C1	inactive		
CC1(C)[C@@H](O[C@H]2O[C@H](C(=O)N[C@@H](Cc3ccc(O)cc3)C(=O)O)[C@@H](O)[C@H](O)[C@H]2O[C@@H]2O[C@H](C(=O)N[C@@H](Cc3ccc(O)cc3)C(=O)O)[C@@H](O)[C@H](O)[C@H]2O)CC[C@]2(C)[C@H]3C(=O)C=C4[C@@H]5C[C@@](C)(C(=O)N[C@@H](Cc6ccc(O)cc6)C(=O)O)CC[C@]5(C)CC[C@@]4(C)[C@]3(C)CC[C@@H]12	Active	68.5%	IC50 (dengue virus type 2 [2]): 2.2 µM; inhibition (dengue virus type 2 [2]): Dose-dependent effect; inhibition (dengue virus type 2 [3]): Dose-dependent effect; selectivity ratio [4]: > 46.5; CC50 (Vero C1008): > 100 µM
COC(=O)[C@@]1(C)CC[C@]2(C)CC[C@]3(C)C(=CC(=O)[C@@H]4[C@@]5(C)CC[C@H](O[C@H]6O[C@H](C(=O)N/N=C/c7ccc(O)cc7)[C@@H](O)[C@H](O)[C@H]6O[C@@H]6O[C@H](C(=O)N/N=C/c7ccc(O)cc7)[C@@H](O)[C@H](O)[C@H]6O)C(C)(C)[C@@H]5CC[C@]43C)[C@@H]2C1	Active	32.5%	
COC(=O)[C@H](CC(C)C)NC(=O)[C@H]1O[C@@H](O[C@H]2[C@@H](O[C@H]3CC[C@]4(C)[C@H]5C(=O)C=C6[C@@H]7C[C@@](C)(C(=O)N[C@@H](CC(C)C)C(=O)OC)CC[C@]7(C)CC[C@@]6(C)[C@]5(C)CC[C@H]4C3(C)C)O[C@H](C(=O)N[C@@H](CC(C)C)C(=O)OC)[C@@H](O)[C@@H]2O)[C@H](O)[C@@H](O)[C@@H]1O	inactive		
COC(=O)[C@@H](Cc1ccccc1)NC(=O)[C@H]1O[C@@H](O[C@H]2[C@@H](O[C@H]3CC[C@]4(C)[C@H]5C(=O)C=C6[C@@H]7C[C@@](C)(C(=O)N[C@H](Cc8ccccc8)C(=O)OC)CC[C@]7(C)CC[C@@]6(C)[C@]5(C)CC[C@H]4C3(C)C)O[C@H](C(=O)N[C@H](Cc3ccccc3)C(=O)OC)[C@@H](O)[C@@H]2O)[C@H](O)[C@@H](O)[C@@H]1O	inactive		
COC(=O)[C@H](Cc1ccccc1)NC(=O)[C@H]1O[C@@H](O[C@H]2[C@@H](O[C@H]3CC[C@]4(C)[C@H]5C(=O)C=C6[C@@H]7C[C@@](C)(C(=O)N[C@@H](Cc8ccccc8)C(=O)OC)CC[C@]7(C)CC[C@@]6(C)[C@]5(C)CC[C@H]4C3(C)C)O[C@H](C(=O)N[C@@H](Cc3ccccc3)C(=O)OC)[C@@H](O)[C@@H]2O)[C@H](O)[C@@H](O)[C@@H]1O	inactive		
COC(=O)C[C@H](NC(=O)[C@H]1O[C@@H](O[C@H]2[C@@H](O[C@H]3CC[C@]4(C)[C@H]5C(=O)C=C6[C@@H]7C[C@@](C)(C(=O)O)CC[C@]7(C)CC[C@@]6(C)[C@]5(C)CC[C@H]4C3(C)C)O[C@H](C(=O)N[C@@H](CC(=O)OC)C(=O)OC)[C@@H](O)[C@@H]2O)[C@H](O)[C@@H](O)[C@@H]1O)C(=O)O	Active	35.8%	
COC(=O)[C@@H](NC(=O)[C@H]1O[C@@H](O[C@H]2[C@@H](O[C@H]3CC[C@]4(C)[C@H]5C(=O)C=C6[C@@H]7C[C@@](C)(C(=O)N[C@H](C(=O)OC)C(C)C)CC[C@]7(C)CC[C@@]6(C)[C@]5(C)CC[C@H]4C3(C)C)O[C@H](C(=O)N[C@H](C(=O)OC)C(C)C)[C@@H](O)[C@@H]2O)[C@H](O)[C@@H](O)[C@@H]1O)C(C)C	inactive		
CC1(C)[C@@H](O[C@H]2O[C@H](C(=O)N[C@@H](Cc3ccccc3)C(=O)O)[C@@H](O)[C@H](O)[C@H]2O[C@@H]2O[C@H](C(=O)N[C@@H](Cc3ccccc3)C(=O)O)[C@@H](O)[C@H](O)[C@H]2O)CC[C@]2(C)[C@H]3C(=O)C=C4[C@@H]5C[C@@](C)(C(=O)N[C@@H](Cc6ccccc6)C(=O)O)CC[C@]5(C)CC[C@@]4(C)[C@]3(C)CC[C@@H]12	inactive		
COC(=O)[C@@H](Cc1c[nH]c2ccccc12)NC(=O)[C@H]1O[C@@H](O[C@H]2[C@@H](O[C@H]3CC[C@]4(C)[C@H]5C(=O)C=C6[C@@H]7C[C@@](C)(C(=O)N[C@H](Cc8c[nH]c9ccccc89)C(=O)OC)CC[C@]7(C)CC[C@@]6(C)[C@]5(C)CC[C@H]4C3(C)C)O[C@H](C(=O)N[C@H](Cc3c[nH]c4ccccc34)C(=O)OC)[C@@H](O)[C@@H]2O)[C@H](O)[C@@H](O)[C@@H]1O	inactive		

From ChEMBL document CHEMBL4396972, “Glycyrrhizic acid derivatives as Dengue virus inhibitors” (Bioorg Med Chem Lett, 2019)
